According to ChEMBL document CHEMBL3769316, “Discovery of novel heteroarylmethylcarbamodithioates as potent anticancer agents: Synthesis, structure-activity relationship analysis and biological evaluation” (Eur J Med Chem, 2016):
The source made the active and inactive calls. No cut-off for these calls is given here.

Legend:
PC-3 [1] = experiment: Induction of mitotic arrest in human PC3 cells assessed as increase in supernumerary centrosome formation at 40 nM after 6 hrs using DAPI staining by immunofluorescence-based laser scanning confocal microscopy; type: functional, cell-based
Procedure, shortened: (§1)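 PC-3 cells on confocal dishes were exposed 6 h to compound (2 µM) or taxol (40 nM), then fixed in 4% paraformaldehyde overnight at 4 °C and blocked. They were stained overnight at 4 °C with anti-β-tubulin and anti-γ-tubulin (1:100 each), then 1 h with Alexa Fluor 488/647 secondaries, and co-stained for DNA. Spindles and centrosomes were imaged by confocal microscopy.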

PC-3 [2] = experiment: Induction of mitotic arrest in human PC3 cells assessed as increase in multipolar spindle formation at 40 nM after 6 hrs using DAPI staining by immunofluorescence-based laser scanning confocal microscopy; type: functional, cell-based; procedure, shortened: as §1
PC-3 [3] = experiment: Induction of mitotic arrest in human PC3 cells assessed as increase in MPM-2 level at 40 nM after 24 hrs by Western blot method; type: functional, cell-based
Procedure, shortened: (§2)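 PC-3 cells were treated 24 h with compound (0.5-4 µM) or taxol (40 nM) as positive control, then lysed in RIPA with PMSF and protease inhibitors. Lysates were run on SDS-PAGE and transferred to PVDF, which was blocked with 5% milk for 1 h. Membranes were probed overnight at 4 °C for MPM-2 (1:1000), phospho-H3 (1:600) or β-actin (1:1000), followed by HRP secondary and chemiluminescence.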

PC-3 [4] = experiment: Induction of mitotic arrest in human PC3 cells assessed as increase in histone H3 phosphorylation at Ser10 at 40 nM after 24 hrs by Western blot method; type: functional, cell-based; procedure, shortened: as §2
[5] = Cytotoxicity against human HL60 cells after 72 hrs by alamar blue assay; type: functional, cell-based; conditions: HL-60, 72 h
Procedure, shortened: (§3)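 Cells seeded and cultured overnight, then exposed to compound at varying concentrations for 72 h. Cells were then incubated 2-4 h in medium containing 10% Alamar blue, and fluorescence was read at ex 530/em 590 nm. Dose-response curves used at least five concentrations, and IC50 (50% growth inhibition) was taken from these curves. Culture was at 37 °C.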

[6] = Cytotoxicity against human Bel7402 cells after 72 hrs by alamar blue assay; type: functional, cell-based; conditions: Bel-7402, 72 h; procedure, shortened: as §3
SK-BR-3 = experiment: Cytotoxicity against human SK-BR-3 cells after 72 hrs by alamar blue assay; type: functional, cell-based; conditions: SK-BR-3, 72 h; procedure, shortened: as §3
MDA-MB-468 = experiment: Cytotoxicity against human MDA-MB-468 cells after 72 hrs by alamar blue assay; type: functional, cell-based; conditions: MDA-MB-468, 72 h; procedure, shortened: as §3
NCI-H1299 = experiment: Cytotoxicity against human NCI-H1299 cells after 72 hrs by alamar blue assay; type: functional, cell-based; conditions: NCI-H1299, 72 h; procedure, shortened: as §3
NCI-H460 = experiment: Cytotoxicity against human NCI-H460 cells after 72 hrs by alamar blue assay; type: functional, cell-based; conditions: NCI-H460, 72 h; procedure, shortened: as §3
NCI-H522 = experiment: Cytotoxicity against human NCI-H522 cells after 72 hrs by alamar blue assay; type: functional, cell-based; conditions: NCI-H522, 72 h; procedure, shortened: as §3
[7] = Cytotoxicity against human DU145 cells after 72 hrs by alamar blue assay; type: functional, cell-based; conditions: DU-145, 72 h; procedure, shortened: as §3
[8] = Cytotoxicity against human COLO205 cells after 72 hrs by alamar blue assay; type: functional, cell-based; conditions: COLO 205, 72 h; procedure, shortened: as §3
[9] = Cytotoxicity against human HCT8 cells after 72 hrs by alamar blue assay; type: functional, cell-based; conditions: HCT-8, 72 h; procedure, shortened: as §3
[10] = Cytotoxicity against human PC3 cells after 72 hrs by alamar blue assay; type: functional, cell-based; conditions: PC-3, 72 h
Procedure, shortened: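 PC-3 cells were grown at 37 °C, 5% CO₂ in F-12K with 10% FBS, penicillin and streptomycin. They were seeded overnight and treated with at least five concentrations for 72 h. Alamar blue (10% in medium) was added for 2-4 h, and fluorescence was read at 530/590 nm. IC50 was taken from the dose-response curves.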

[11] = Cytotoxicity against human HCT116 cells after 72 hrs by alamar blue assay; type: functional, cell-based; conditions: HCT-116, 72 h; procedure, shortened: as §3
[12] = Cytotoxicity against human LO2 cells after 72 hrs by alamar blue assay; type: cell-based; conditions: L02, 72 h; procedure, shortened: as §3
[13] = Cytotoxicity against HEK293T cells after 72 hrs by alamar blue assay; type: cell-based; conditions: Homo sapiens, HEK-293T
PC-3 [14] = experiment: Induction of apoptosis in human PC3 cells assessed as chromatin condensation at 0.5 to 2 uM after 48 hrs by Hoechst 33342 staining-based fluorescence microscopy; type: functional, cell-based
Procedure, shortened: (§4)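 Cells were treated with graded concentrations for 48 h, washed with PBS and fixed in 4% paraformaldehyde for 15 min. They were then stained with Hoechst 33342 (10 µg/ml in PBS) for 10 min at room temperature. Nuclear morphology and chromatin condensation were imaged by fluorescence microscopy under UV illumination.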

Bel-7402 [15] = experiment: Induction of apoptosis in human Bel7402 cells assessed as chromatin condensation at 1 to 4 uM after 48 hrs by Hoechst 33342 staining-based fluorescence microscopy; type: functional, cell-based; procedure, shortened: as §4
PC-3 [16] = experiment: Induction of apoptosis in human PC3 cells assessed as increase in early apoptotic cells after 48 hrs by annexin V-FITC/propidium iodide staining-based flow cytometry; type: functional, cell-based
Procedure, shortened: (§5)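 After 48 h exposure to graded concentrations, both floating and adherent cells were collected into binding buffer. They were stained with Annexin V-FITC plus PI for 15 min in the dark and analysed immediately by flow cytometry. Annexin V+/PI− cells were counted as early apoptotic and Annexin V+/PI+ cells as late apoptotic.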

Bel-7402 [17] = experiment: Induction of apoptosis in human Bel7402 cells assessed as increase in early apoptotic cells after 48 hrs by annexin V-FITC/propidium iodide staining-based flow cytometry; type: functional, cell-based; procedure, shortened: as §5
PC-3 [18] = experiment: Induction of apoptosis in human PC3 cells assessed as increase in late apoptotic cells after 48 hrs by annexin V-FITC/propidium iodide staining-based flow cytometry; type: functional, cell-based; procedure, shortened: as §5
Bel-7402 [19] = experiment: Induction of apoptosis in human Bel7402 cells assessed as increase in late apoptotic cells after 48 hrs by annexin V-FITC/propidium iodide staining-based flow cytometry; type: functional, cell-based; procedure, shortened: as §5
PC-3 [20] = experiment: Induction of cell cycle arrest in human PC3 cells assessed as accumulation at G0/G1 phase at 2 uM after 24 hrs by propidium iodide staining-based flow cytometry (reference value: 42.23%); type: functional
PC-3 [21] = experiment: Induction of cell cycle arrest in human PC3 cells assessed as accumulation at S phase at 2 uM after 24 hrs by propidium iodide staining-based flow cytometry (reference value: 37.86%); type: functional
PC-3 [22] = experiment: Induction of cell cycle arrest in human PC3 cells assessed as accumulation at G2/M phase at 2 uM after 24 hrs by propidium iodide staining-based flow cytometry (reference value: 19.9%); type: functional
Bel-7402 [23] = experiment: Induction of cell cycle arrest in human Bel7402 cells assessed as accumulation at G0/G1 phase at 2 uM after 24 hrs by propidium iodide staining-based flow cytometry (reference value: 36.76%); type: functional
Bel-7402 [24] = experiment: Induction of cell cycle arrest in human Bel7402 cells assessed as accumulation at S phase at 2 uM after 24 hrs by propidium iodide staining-based flow cytometry (reference value: 47.24%); type: functional
Bel-7402 [25] = experiment: Induction of cell cycle arrest in human Bel7402 cells assessed as accumulation at G2/M phase at 2 uM after 24 hrs by propidium iodide staining-based flow cytometry (reference value: 16%); type: functional
PC-3 [26] = experiment: Induction of mitotic arrest in human PC3 cells assessed as increase in MPM-2 level at 0.5 to 4 uM after 24 hrs by Western blot method; type: functional, cell-based; procedure, shortened: as §2
PC-3 [27] = experiment: Induction of mitotic arrest in human PC3 cells assessed as increase in histone H3 phosphorylation at Ser10 at 0.5 to 4 uM after 24 hrs by Western blot method; type: functional, cell-based; procedure, shortened: as §2
PC-3 [28] = experiment: Induction of mitotic arrest in human PC3 cells assessed as increase in supernumerary centrosome formation at 2 uM after 6 hrs using DAPI staining by immunofluorescence-based laser scanning confocal microscopy; type: functional, cell-based; procedure, shortened: as §1
PC-3 [29] = experiment: Induction of mitotic arrest in human PC3 cells assessed as increase in multipolar spindle formation at 2 uM after 6 hrs using DAPI staining by immunofluorescence-based laser scanning confocal microscopy; type: functional, cell-based; procedure, shortened: as §1
[30] = Cytotoxicity against human SW620 cells after 72 hrs by alamar blue assay; type: functional, cell-based; conditions: SW-620, 72 h
Procedure, shortened: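 SW620 cells were kept at 37 °C in 100% air in Leibovitz's L-15 with 10% FBS, penicillin and streptomycin. After overnight seeding, cells were given at least five concentrations for 72 h. Cells were then incubated 2-4 h with 10% Alamar blue, and fluorescence was read at ex 530/em 590 nm. IC50 was interpolated from the dose-response curves.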

CC(=O)O[C@H]1C(=O)[C@@]2(C)[C@H]([C@H](OC(=O)c3ccccc3)[C@]3(O)C[C@H](OC(=O)[C@H](O)[C@@H](NC(=O)c4ccccc4)c4ccccc4)C(C)=C1C3(C)C)[C@]1(OC(C)=O)CO[C@@H]1C[C@@H]2O
Activity (PC-3 [1]): Active | Activity (PC-3 [2]): Active | Activity (PC-3 [3]): Active | Activity (PC-3 [4]): Active

N#CCCSC(=S)NCc1cccnc1
IC50 [5]: 0.74 µM | IC50 [6]: 1.03 µM | IC50 (SK-BR-3): 2.84 µM | IC50 (MDA-MB-468): 9.53 µM

N#CCCSC(=S)NCc1cnc(N2CCOCC2)nc1
IC50 [5]: 5.03 µM | IC50 [6]: 22.4 µM

N#CCCSC(=S)NCc1nnc(-c2ccccc2)s1
IC50 [5]: 11.8 µM | IC50 [6]: 18.7 µM

Cc1nc(-c2ccccc2)oc1CNC(=S)SCCC#N
IC50 [5]: 7.88 µM | IC50 [6]: 17.9 µM

N#CCCSC(=S)NCc1cnc2ccccc2c1
IC50 [5]: 5.18 µM | IC50 [6]: 96.4 µM

S=C(NCc1cccnc1)SCCc1nnc(-c2ccccc2)o1
IC50 [6]: 1.23 µM | IC50 (SK-BR-3): 0.58 µM | IC50 (MDA-MB-468): 2.77 µM | IC50 (NCI-H1299): 1.89 µM | IC50 (NCI-H460): 6.07 µM | IC50 (NCI-H522): 2.16 µM | IC50 [7]: 3.34 µM | IC50 [8]: 7.92 µM | IC50 [9]: 5.98 µM | IC50 [10]: 0.39 µM | IC50 [11]: 8.21 µM | IC50 [12]: 9.67 µM | IC50 [13]: 14.6 µM | Activity (PC-3 [14]): Active | Activity (Bel-7402 [15]): Active | Activity (PC-3 [16]): Dose-dependent effect | Activity (Bel-7402 [17]): Dose-dependent effect | Activity (PC-3 [18]): Dose-dependent effect | Activity (Bel-7402 [19]): Dose-dependent effect | Activity (PC-3 [20]): 22.41% | Activity (PC-3 [21]): 26.46% | Activity (PC-3 [22]): 51.1% | Activity (Bel-7402 [23]): 21.42% | Activity (Bel-7402 [24]): 29.9% | Activity (Bel-7402 [25]): 46.27% | Activity (PC-3 [26]): Active | Activity (PC-3 [27]): Active | Activity (PC-3 [28]): Active | Activity (PC-3 [29]): Active | IC50 [30]: 3.8 µM

Cc1c(CNC(=S)SCCC#N)cnn1-c1ccccc1
IC50 [5]: 6.05 µM | IC50 [6]: 24.9 µM

CN1CCOc2cc(CNC(=S)SCCC#N)cnc21
IC50 [5]: 82.8 µM | IC50 [6]: 327 µM
